MIC data for 13 molecules are collected here from ChEMBL document CHEMBL1125377, “Phenothiazines as lipid peroxidation inhibitors and cytoprotective agents” (1992).

What is called MIC is the smallest concentration in the dilution series that meets the test's criterion for growth inhibition.

In brackets after ≈: the same amount, converted by molar mass.

For the first test, the species on record is Oryctolagus cuniculus. In words: In vitro inhibition of iron-dependent peroxidation of rabbit brain vesicular membrane lipids. The class given is functional.
Settings: not given
The procedure, abridged:
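Rabbit brain homogenized 10% w/v in 25 mM Tris-HCl with 0.15 M KCl, pH 7.5, spun 10000g for 15 min. The supernatant was given the agent in DMSO and incubated with ADP (220 μM) and FeCl3 (2 μM) at 37 °C for 1 h; the control was not incubated. TBARS read at 532 nm as MDA against a standard curve. Reported as MIC, the minimum tested concentration giving ≥50% inhibition.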
With `CN(C)CCOc1ccc2c(c1)Nc1ccccc1S2.Cl`, the minimal inhibitory concentration (MIC) came out at 0.093 µM.
Molecule `CN(C)CCOc1ccc2c(c1)Nc1ccccc1S2.CS(=O)(=O)O` showed an MIC of 0.26 µM.

The same test, now with this note: Oryctolagus cuniculus; read-out: MIC.
For `CN(C)CCOc1ccc2c(c1)N(C)c1ccccc1S2`, the MIC is 21 µM (≈ 6.31 µg/mL).
Same read-out and setting: then `CN(C)CCOc1ccc2c(c1C(=O)N(C)C)Nc1ccccc1S2`, with 2.5 µM (≈ 0.894 µg/mL).
Same read-out and setting: as for `CN(C)CCCN1c2ccccc2Sc2ccc(Cl)cc21` [CHLORPROMAZINE], the figure is 10 µM (≈ 3.19 µg/mL).
The same measure, in the same setting: then `c1ccc2c(c1)Nc1ccccc1S2` [PHENOTHIAZINE], with 0.15 µM (≈ 0.0299 µg/mL); and `OCCN1CCN(CCOc2ccc3c(c2)Nc2ccccc2S3)CC1`, with 0.068 µM (≈ 0.0253 µg/mL).
On to `CN(C)CCOc1ccc2c(c1)Sc1ccccc1N2`, for which the MIC turned out to be 0.056 µM (≈ 0.016 µg/mL).
Take `CN(C)CCCOc1ccc2c(c1)Nc1ccccc1S2`: the minimal inhibitory concentration (MIC) was 0.14 µM (≈ 0.0421 µg/mL).
Same read-out and setting: as for `CN(C)CCCOc1ccc2c(c1)Sc1ccccc1N2`, the figure is 0.089 µM (≈ 0.0267 µg/mL); as for `NCCOc1ccc2c(c1)Nc1ccccc1S2`, 0.18 µM (≈ 0.0465 µg/mL); as for `COc1ccc2c(c1C(=O)NCCN(C)C)Nc1ccccc1S2`, 2.6 µM (≈ 0.893 µg/mL).
Still for that read-out and setting: as for `OCCN1CCN(CCCc2ccc3c(c2)Nc2ccccc2S3)CC1`, the figure is 0.17 µM (≈ 0.0628 µg/mL).
